Assay outcomes: PubChem, The Scripps Research Institute Molecular Screening Center
Rin1 Abl inh = inhibitors of human Rin1-Abl protein interaction | TR-FRET Rin1/Abl binding, biochemical | inhibition, % at 7.35 µM | 0.4% of 360,000 active; in the data active means inhibition above about 5%, passing the limit was not always enough
ASAP1 inh = ASAP1 ArfGAP inhibition; ASAP1-stimulated ARF1 GTP hydrolysis, GDP FP detection; inhibition, % at 16.5 µM; 0.19% of 360,000 active; AID 624377; in the data active means inhibition above about 25%;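 further: 0% = vehicle with enzyme and substrate and 100% = no enzyme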
ARFGAP1 inh = inhibitors of rat ARFGAP1; AID 651572; inhibition, % at 16.5 µM; Q62848; 0.26% of 360,000 active; Arfgap1-stimulated ARF1 GTP hydrolysis, GDP FP detection;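 active means inhibition above a per-plate limit, mean inhibition of low control wells plus 3 SD, cut at about 25% in these data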;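 further: 0% = DMSO wells with enzyme and 100% = wells lacking Arfgap1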
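Material: rat Arfgap1 catalytic domain, aa 1-136; also added: human ARF1(Δ1-17)-GTP substrate; compound dosing: one concentration, 16.5 µM, DMSO 1.26%; incubation: GTP hydrolysis reaction 2 h at 25 °C; measured by: Tracer-displacement fluorescence polarization with EDTA stop, 620/688 nm; evaluation: % inhibition from polarization; repeats: one replicate per compound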
GalR3 antag = antagonists of human GalR3; O60755; HEK293 GalR3-CNG cAMP membrane potential fluorescence; galR3 body fused to GalR1 C-terminus; inhibition, % at 3 µM; 0.44% of 360,000 active; AID 651719;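 active means inhibition above the screen-wide average plus 3 SD, cut at about 13% in these data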;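 further: forskolin and galanin both at EC90 stimulate the cells; cAMP rise reported by CNG channel membrane potential dye signal; 0% = forskolin plus galanin with DMSO and 100% = forskolin alone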
ASAP1 GAP conf = ASAP1 inhibition confirmed. shares compounds with ASAP1 inh. ASAP1-stimulated Arf1 GTPase, GDP fluorescence polarization. inhibition, % at 16.5 µM. 37% of 620 active. AID 624431;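 active means mean inhibition over triplicates exceeds the hit threshold derived for the earlier primary screening run, cut at about 25% in these data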
Starred values were filed as active, the others as inactive. Sampled rows, rich in hits. Any-hit rate of the full collection: about 1.2%.

What do the screens show for `COC(=O)c1ccc(N2CCN(C)CC2)c(NC(=O)COc2ccc(OC)cc2)c1`?
Rin1 Abl inh: 1.9; ASAP1 inh: 6.5; ARFGAP1 inh: -7.3; GalR3 antag: -4.5

Results for CC1=[N+](C)c2c(ccc3cccnc23)C1(C)C ?
Rin1 Abl inh: 0.7; ASAP1 inh: 50.9*; ARFGAP1 inh: 70.5*; GalR3 antag: 23.7*; ASAP1 GAP conf: 31.8*

Results for O=C(CN1CCOCC1)Nc1cccc(S(=O)(=O)N2CCCCCC2)c1 ?
Rin1 Abl inh: 0.2; ASAP1 inh: 27.4*; ARFGAP1 inh: 5.4; GalR3 antag: 2.6; ASAP1 GAP conf: 3.6

What do the screens show for `COc1ccc(-c2cccc3c4c([nH]c23)[C@@H]2C[C@H]3[C@@H](C(=O)N2CC4)[C@H](C)ON3C)cc1`?
ASAP1 inh: 4.2; ARFGAP1 inh: -4.6; GalR3 antag: -6.1

What do the screens show for `O=[N+]([O-])c1ccc2[nH]cc(S(=O)(=O)N3CCN(c4cccc(Cl)c4)CC3)c2c1`?
Rin1 Abl inh: -0.8; ASAP1 inh: 3.1; ARFGAP1 inh: 9.7; GalR3 antag: -12.4

Results for CC(=O)c1ccc(-c2cnc3c(NC=O)cc(-c4ccc(C(=O)NC5CC5)cc4)cn23)cc1 ?
Rin1 Abl inh: -3.6; ASAP1 inh: 11.6; ARFGAP1 inh: -5.3; GalR3 antag: -5.2

Results for c1ccc(-c2cc(-c3nnc4n3N=C(c3ccc5ccccc5c3)CS4)[nH]n2)cc1 ?
Rin1 Abl inh: -1.2; ASAP1 inh: 25.2*; ARFGAP1 inh: 11.4; GalR3 antag: 0.9; ASAP1 GAP conf: 11.5

How did COc1cccc(C(=O)N[C@H](C(=O)N2CCC[C@H]2C(=O)NCc2ccccc2)C(C)C)c1 do in these assays?
ASAP1 inh: 0.9; ARFGAP1 inh: 6.6; GalR3 antag: -6.3

Results for CCOc1cc2c(C#N)c(N(CC)CC)nc(N)c2c(N)n1 ?
Rin1 Abl inh: -3.0; ASAP1 inh: 33.1*; ARFGAP1 inh: 19.7; GalR3 antag: -3.9; ASAP1 GAP conf: 8.7

Results for COC(=O)[C@]12C[C@H](CC(=O)NCc3cccc4ccccc34)C(=O)N(Cc3ccccc3)C1=C[C@H](C(C)C)O[C@@H]2C1CC1 ?
ASAP1 inh: -8.4; ARFGAP1 inh: 3.6; GalR3 antag: -4.1

Results for Cc1ccccc1Nc1nc(N)nc(CSc2nnc(-c3ccccc3)n2C)n1 ?
Rin1 Abl inh: -1.2; ASAP1 inh: 7.1; ARFGAP1 inh: 9.2; GalR3 antag: 0.1

Results for CCOC(=O)c1sc(N(Cc2ccccc2)C(=O)COC(=O)c2ccc(O)cc2)nc1C ?
Rin1 Abl inh: 1.3; ASAP1 inh: 26.5*; ARFGAP1 inh: 15.5; GalR3 antag: -6.1; ASAP1 GAP conf: 21.3

Results for CCCc1cc(=O)oc2c(C)c(OCC(=O)NC3CC(C)(C)NC(C)(C)C3)ccc12 ?
Rin1 Abl inh: -1.1; ASAP1 inh: 26.7*; ARFGAP1 inh: -9.8; GalR3 antag: -5.7; ASAP1 GAP conf: 3.7

How did COCc1cc(N2CCN(C(=O)OC(C)(C)C)C[C@H]2C)ccc1Br do in these assays?
ASAP1 inh: -14.4; ARFGAP1 inh: 0.9; GalR3 antag: -3.9

What do the screens show for `COC(=O)c1cc2c(c3c4cc(F)ccc4n(S(=O)(=O)c4cccc(C)c4)c13)C(=O)N(c1ccc(OC)cc1)C2`?
ASAP1 inh: -2.8; ARFGAP1 inh: 7.1; GalR3 antag: -5.0

What do the screens show for `COc1ccc(CN2C[C@H](COCc3ccccc3)Oc3cccc(Oc4ccc(C(C)C)cc4)c3S2(=O)=O)cc1`?
ASAP1 inh: -3.7; ARFGAP1 inh: -10.8; GalR3 antag: -2.1

Results for CC(=O)N(C)C[C@@H]1OCc2ccccc2-c2c(n(C)c3ccccc23)C(=O)N([C@@H](C)CO)C[C@@H]1C ?
ASAP1 inh: 2.3; ARFGAP1 inh: 9.6; GalR3 antag: -0.3

What do the screens show for `CC[C@H](CO)Oc1cc(NCc2ccc(Cl)c(Cl)c2)c2ncn(C(C)C)c2c1`?
Rin1 Abl inh: -1.2; ASAP1 inh: 26.3*; ARFGAP1 inh: 14.0; GalR3 antag: -3.6; ASAP1 GAP conf: 16.4

Results for COc1cnc(-c2ccccc2)nc1Oc1cccc(C)c1 ?
Rin1 Abl inh: 3.9; ASAP1 inh: 25.4*; ARFGAP1 inh: 14.6; GalR3 antag: -0.4; ASAP1 GAP conf: 5.5

What do the screens show for `O=C(NCC[C@@H]1CC[C@@H](NS(=O)(=O)Cc2ccccc2)[C@@H](CO)O1)C1CC1`?
ASAP1 inh: 25.7*; ARFGAP1 inh: 1.8; GalR3 antag: -2.2; ASAP1 GAP conf: -1.1
